For assay [1], the target named is T1, 72 kDa type IV collagenase (Homo sapiens, UniProt P08253). The assay can be described thus: Inhibition of MMP2 in human SKOV3 cell suspension using succinylated gelatin as substrate preincubated for 10 mins before substrate addition measured after 30 mins by spectrophotometry. On the set-up: species or system SK-OV-3. An outline of the steps: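 Enzyme source was SKOV-3 cells suspended in PBS, 1 × 10⁵/well, incubated with inhibitor in 50 mmol/L sodium borate pH 8.5 for 10 min at 37 °C. Succinylated gelatin added for 30 min at 37 °C, then 0.03% TNBS for 20 min; absorbance at 450 nm. IC₅₀ as mean with SD of three experiments.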
T1 sequence (P08253 whole entry): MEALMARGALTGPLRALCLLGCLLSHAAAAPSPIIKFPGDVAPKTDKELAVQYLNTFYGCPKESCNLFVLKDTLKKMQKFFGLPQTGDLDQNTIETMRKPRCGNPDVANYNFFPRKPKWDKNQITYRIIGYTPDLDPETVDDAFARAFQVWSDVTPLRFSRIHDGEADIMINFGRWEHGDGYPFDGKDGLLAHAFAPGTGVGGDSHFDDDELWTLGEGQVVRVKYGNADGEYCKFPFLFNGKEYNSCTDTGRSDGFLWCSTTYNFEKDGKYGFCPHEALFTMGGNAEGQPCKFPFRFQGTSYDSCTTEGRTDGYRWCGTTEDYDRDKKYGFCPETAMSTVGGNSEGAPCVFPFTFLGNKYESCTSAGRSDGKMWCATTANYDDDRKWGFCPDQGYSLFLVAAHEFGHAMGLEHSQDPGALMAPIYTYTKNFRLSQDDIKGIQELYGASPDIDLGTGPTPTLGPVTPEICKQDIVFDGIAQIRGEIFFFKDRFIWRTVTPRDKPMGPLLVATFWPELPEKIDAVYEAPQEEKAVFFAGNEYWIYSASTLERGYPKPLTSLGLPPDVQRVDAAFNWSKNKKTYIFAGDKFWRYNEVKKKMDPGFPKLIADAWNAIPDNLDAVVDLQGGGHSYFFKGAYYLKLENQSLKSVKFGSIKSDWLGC

Assay [2] has as its target T1, 72 kDa type IV collagenase. The assay can be described thus: Inhibition of MMP2 (unknown origin) using succinylated gelatin as substrate preincubated for 10 mins before substrate addition measured after 30 mins by spectrophotometry. An outline of the steps: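 Purified MMP-2 (gelatinase A) and inhibitor in 50 mmol/L sodium borate pH 8.5, preincubated 10 min at 37 °C. Succinylated gelatin then added for 30 min at 37 °C, followed by 0.03% TNBS for 20 min; OD read at 450 nm. IC₅₀ as mean with SD of three experiments.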

The target in assay [3] is T2, Aminopeptidase N (Sus scrofa, UniProt P15145).
T2 sequence (P15145 whole entry): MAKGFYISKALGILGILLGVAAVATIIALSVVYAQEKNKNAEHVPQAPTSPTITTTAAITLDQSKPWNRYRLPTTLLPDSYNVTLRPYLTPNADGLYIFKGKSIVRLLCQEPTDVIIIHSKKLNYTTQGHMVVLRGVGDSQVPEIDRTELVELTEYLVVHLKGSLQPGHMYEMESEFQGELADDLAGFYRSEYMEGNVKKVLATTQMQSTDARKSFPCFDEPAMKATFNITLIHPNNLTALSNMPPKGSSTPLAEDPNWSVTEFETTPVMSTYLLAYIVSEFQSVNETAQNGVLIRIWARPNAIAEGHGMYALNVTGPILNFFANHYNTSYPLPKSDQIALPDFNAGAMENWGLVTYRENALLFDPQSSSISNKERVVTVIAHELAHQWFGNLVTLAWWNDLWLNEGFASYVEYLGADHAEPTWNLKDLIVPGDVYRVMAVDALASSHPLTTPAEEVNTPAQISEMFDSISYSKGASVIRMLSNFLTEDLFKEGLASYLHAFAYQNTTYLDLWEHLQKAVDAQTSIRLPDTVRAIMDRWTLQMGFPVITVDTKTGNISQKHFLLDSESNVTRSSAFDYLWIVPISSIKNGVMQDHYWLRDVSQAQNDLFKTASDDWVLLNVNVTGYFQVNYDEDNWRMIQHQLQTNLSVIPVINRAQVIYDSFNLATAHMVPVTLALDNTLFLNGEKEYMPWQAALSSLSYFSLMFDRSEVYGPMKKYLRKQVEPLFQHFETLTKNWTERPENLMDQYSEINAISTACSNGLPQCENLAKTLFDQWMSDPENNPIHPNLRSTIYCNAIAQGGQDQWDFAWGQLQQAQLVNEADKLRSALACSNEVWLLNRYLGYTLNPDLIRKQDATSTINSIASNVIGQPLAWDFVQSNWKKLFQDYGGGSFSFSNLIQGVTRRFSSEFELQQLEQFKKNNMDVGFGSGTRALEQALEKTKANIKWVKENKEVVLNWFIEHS
The assay can be described thus: Inhibition of pig kidney microsomal APN using L-Leu-p-nitroanilide as substrate preincubated for 5 mins before substrate addition measured after 30 mins by spectrophotometry.

Assay [4] addresses Histone deacetylase. The assay can be described thus: Inhibition of HDAC in human HeLa nuclear extract using Boc-Lys (acetyl)-AMC as fluorogenic substrate after 30 mins by spectrophotometry. It counts as protein assay.
In assay [5] the test system is HL-60. The assay can be described thus: Antiproliferative activity against human HL60 cells after 48 hrs by MTT assay. It is filed as functional, cell-based. The note with it: HL-60, 48 h. The method in brief: (§1)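 Cells kept in RPMI1640 with 10% FBS at 37 °C, 5% CO₂; seeded 10,000/well, grown 4 h, then exposed to graded compound concentrations for 48 h. 0.5% MTT added for 4 h, formazan dissolved in DMSO 15 min. IC₅₀ as mean with SD of triplicate experiments.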
In general terms: Formazan colour is commonly taken as a measure of viable cells.

Assay [6] relates to A549. The assay can be described thus: Antiproliferative activity against human A549 cells after 48 hrs by MTT assay. It is filed as functional, cell-based. The following applies: A549, 48 h. An outline of the steps:
as §1

Assay [7] relates to SK-OV-3. The assay can be described thus: Antiproliferative activity against human SKOV3 cells after 48 hrs by MTT assay. It is filed as functional, cell-based. The note with it: SK-OV-3, 48 h. The method in brief:
as §1

In general, IC50 refers to the midpoint of a concentration-inhibition curve. Read a low IC50 as greater potency.

For `COc1ccc(S(=O)(=O)N2C[C@@H](NC(=O)CNC(=O)[C@@H](N)CCSC)C[C@H]2C(=O)NO)cc1.Cl`, the IC50 in assay [1] is 35.9 µM; in assay [2], 0.76 µM; in assay [3], > 100 µM; in assay [4] it was > 100 µM.

Consider `CC(C)[C@H](N)C(=O)NCC(=O)N[C@H]1C[C@@H](C(=O)NO)N(S(=O)(=O)c2ccccc2)C1.Cl`, for which the IC50 in assay [2] was 5.76 µM; in assay [3], > 100 µM; in assay [4], > 100 µM.

As to `COc1ccc(/C=C/C(=O)N2C[C@@H](NC(=O)c3cccnc3)C[C@H]2C(=O)NO)cc1OC`, the IC50 in assay [5] was > 1000 µM; in assay [6], > 1000 µM; in assay [1], 43.7 µM; in assay [2], 0.95 µM; in assay [3] it was > 100 µM; in assay [4] it was > 100 µM. This compound also registered an IC50 in assay [7] of 697 µM.

`COc1ccc(S(=O)(=O)N2C[C@@H](NC(=O)CNC(=O)[C@H](C)N)C[C@H]2C(=O)NO)cc1.Cl`: the IC50 in assay [2] was 4.19 µM; in assay [3], > 100 µM; in assay [4], > 100 µM.

Turning to `CSCC[C@H](N)C(=O)NCC(=O)N[C@H]1C[C@@H](C(=O)NO)N(S(=O)(=O)c2ccc(Cl)cc2)C1.Cl`, the IC50 is > 1000 µM in assay [5]; > 1000 µM in assay [6]; 26.2 µM in assay [1]; 0.46 µM in assay [2]; 95.3 µM in assay [3]; > 100 µM in assay [4]. For the same compound, 322 µM corresponded to half-maximal inhibition in assay [7] (IC50).

Regarding `CSCC[C@H](N)C(=O)NCC(=O)N[C@H]1C[C@@H](C(=O)NO)N(S(=O)(=O)c2ccccc2)C1.Cl`, the IC50 is 2.32 µM in assay [2], > 100 µM in assay [3] and > 100 µM in assay [4].

With `CC(C)C[C@H](NC(=O)[C@@H](O)[C@H](N)Cc1ccccc1)C(=O)O` [UBENIMEX], in assay [2], the IC50 was > 100 µM.

For `C[C@H](N)C(=O)NCC(=O)N[C@H]1C[C@@H](C(=O)NO)N(S(=O)(=O)c2ccccc2)C1.Cl`, the results for the half-inhibitory concentration (IC50) in assay [2], in assay [3] and in assay [4] were 7.43 µM, > 100 µM and > 100 µM, respectively.

As to `COc1ccc(S(=O)(=O)N2C[C@@H](NC(=O)CNC(=O)[C@@H](N)CC(C)C)C[C@H]2C(=O)NO)cc1.Cl`, the IC50 in assay [1] is 29.7 µM; in assay [2], 0.52 µM; in assay [3] it was 83.6 µM; in assay [4], > 100 µM.

Take `C[C@H](N)C(=O)NCC(=O)N[C@H]1C[C@@H](C(=O)NO)N(S(=O)(=O)c2ccc(Cl)cc2)C1.Cl`: the IC50 in assay [2] was 3.36 µM; in assay [3], > 100 µM; in assay [4], > 100 µM.

Take `CC(C)C[C@H](N)C(=O)NCC(=O)N[C@H]1C[C@@H](C(=O)NO)N(S(=O)(=O)c2ccccc2)C1.Cl`: the IC50 in assay [2] was 1.52 µM; in assay [3], 82.3 µM; in assay [4], > 100 µM.

Turning to `CC[C@H](C)[C@H](N)C(=O)NCC(=O)N[C@H]1C[C@@H](C(=O)NO)N(S(=O)(=O)c2ccc(Cl)cc2)C1.Cl`, the IC50 was 1.28 µM in assay [2], 86.4 µM in assay [3] and > 100 µM in assay [4].

On to `Cl.N[C@@H](Cc1ccccc1)C(=O)NCC(=O)N[C@H]1C[C@@H](C(=O)NO)N(S(=O)(=O)c2ccc(Cl)cc2)C1`, for which the IC50 in assay [5] was > 1000 µM; in assay [6], > 1000 µM; in assay [1], 24.7 µM; in assay [2], 0.43 µM; in assay [3], 89.9 µM; in assay [4] it was > 100 µM. Besides, the IC50 in assay [7] was determined as 285 µM.

Consider `Cc1ccc(S(=O)(=O)N2C[C@@H](NC(=O)CNC(=O)[C@@H](N)Cc3ccccc3)C[C@H]2C(=O)NO)cc1.Cl`, for which the IC50 was 0.98 µM in assay [2], 88 µM in assay [3] and > 100 µM in assay [4].

Consider `Cc1ccc(S(=O)(=O)N2C[C@@H](NC(=O)CNC(=O)[C@@H](N)CC(C)C)C[C@H]2C(=O)NO)cc1.Cl`, for which the IC50 in assay [1] was 38.3 µM; in assay [2], 0.87 µM; in assay [3], 75.8 µM; in assay [4], > 100 µM.

For `Cc1ccc(S(=O)(=O)N2C[C@@H](NC(=O)CNC(=O)[C@H](C)N)C[C@H]2C(=O)NO)cc1.Cl`, the IC50 in assay [2] is 4.36 µM; in assay [3], > 100 µM; in assay [4] it was > 100 µM.

Turning to `COc1ccc(S(=O)(=O)N2C[C@@H](NC(=O)CNC(=O)[C@@H](N)C(C)C)C[C@H]2C(=O)NO)cc1.Cl`, the IC50 was 2.71 µM in assay [2], 90.8 µM in assay [3] and > 100 µM in assay [4].

As to `CC(C)C[C@H](N)C(=O)NCC(=O)N[C@H]1C[C@@H](C(=O)NO)N(S(=O)(=O)c2ccc(Cl)cc2)C1.Cl`, the IC50 was > 1000 µM in assay [5]; > 1000 µM in assay [6]; 18.4 µM in assay [1]; 0.27 µM in assay [2]; 72.3 µM in assay [3]; > 100 µM in assay [4]. For the same compound, in assay [7], inhibition was half-maximal at 196 µM (IC50).

As for `Cl.N[C@@H](Cc1ccccc1)C(=O)NCC(=O)N[C@H]1C[C@@H](C(=O)NO)N(S(=O)(=O)c2ccccc2)C1`, the values for the IC50 in assay [2], in assay [3] and in assay [4] were 2.07 µM, 94.5 µM and > 100 µM, respectively.

For the compound `CC[C@H](C)[C@H](N)C(=O)NCC(=O)N[C@H]1C[C@@H](C(=O)NO)N(S(=O)(=O)c2ccc(C)cc2)C1.Cl`, the IC50 in assay [2] was 2.05 µM; in assay [3], 92.6 µM; in assay [4], > 100 µM.

Consider `CC[C@H](C)[C@H](N)C(=O)NCC(=O)N[C@H]1C[C@@H](C(=O)NO)N(S(=O)(=O)c2ccccc2)C1.Cl`, for which the half-maximal inhibitory concentration (IC50) in assay [2] is 5.21 µM; in assay [3] it was > 100 µM; in assay [4], > 100 µM.

As for `Cc1ccc(S(=O)(=O)N2C[C@@H](NC(=O)CNC(=O)[C@@H](N)C(C)C)C[C@H]2C(=O)NO)cc1.Cl`, the IC50 was 2.95 µM in assay [2], 96.2 µM in assay [3] and > 100 µM in assay [4].

Take `CC(C)[C@H](N)C(=O)NCC(=O)N[C@H]1C[C@@H](C(=O)NO)N(S(=O)(=O)c2ccc(Cl)cc2)C1.Cl`: the figures for the IC50 in assay [2], in assay [3] and in assay [4] were 1.81 µM, 79.6 µM and > 100 µM, respectively.

Consider `COc1ccc(S(=O)(=O)N2C[C@@H](NC(=O)CNC(=O)[C@@H](N)Cc3ccccc3)C[C@H]2C(=O)NO)cc1.Cl`, for which the concentration for half-maximal inhibition (IC50) is 31.5 µM in assay [1], 0.72 µM in assay [2], 93.8 µM in assay [3] and > 100 µM in assay [4].

In the case of `CSCC[C@H](N)C(=O)NCC(=O)N[C@H]1C[C@@H](C(=O)NO)N(S(=O)(=O)c2ccc(C)cc2)C1.Cl`, the IC50 in assay [2] was 1.03 µM; in assay [3], > 100 µM; in assay [4] it was > 100 µM.

Take `CC[C@H](C)[C@H](N)C(=O)NCC(=O)N[C@H]1C[C@@H](C(=O)NO)N(S(=O)(=O)c2ccc(OC)cc2)C1.Cl`: the IC50 in assay [2] is 1.94 µM; in assay [3], 89.9 µM; in assay [4], > 100 µM.

The values are drawn from ChEMBL document CHEMBL3259559, “Design, synthesis and preliminary evaluation of α-sulfonyl γ-(glycinyl-amino)proline peptidomimetics as matrix metalloproteinase inhibitors” (Bioorg Med Chem, 2014).
